# Source: PubChem BioAssay
# WT yeast gro inh – growth inhibition of WT strain, primary screen, mitochondrial fusion inhibitor project, WT and mutant strains, chemical genetic. actives 2.1% (n = 190,000). mitochondrial fusion phenotypic screen. AID 1362, 2008. inhibition, % at 10 µM; in the data active = inhibition above about 58%; tested in S. cerevisiae
# NCF1 inh – p47phox/p22phox peptide binding inhibitors, primary screen, biochemical, uHTS, NADPH oxidase regulatory subunit. fluorescence polarization, 2 h. inhibition, % at 24.7 µM. AID 1274, 2008. Neutrophil cytosol factor 1 (Homo sapiens), P14598. actives 0.53% (n = 220,000);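 active = inhibition above about 30%, limit read from the data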;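 also: 0% = p47phox with labelled peptide and 100% = labelled peptide alone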
# 14-3-3 Bad inh – inhibitors of 14-3-3 zeta/Bad binding, primary screen, biochemical, TR-FRET, bovine 14-3-3 zeta. 14-3-3 protein zeta/delta (Bos taurus), P63103. TR-FRET 14-3-3zeta/Dy647-pBad peptide displacement, 1 h. inhibition, % at 21.7 µM. actives 0.71% (n = 220,000);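 active = inhibition above about 70%, limit read from the data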;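 also: 0% = full 14-3-3 plus peptide FRET controls and 100% = background without 14-3-3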
# Target sequence (P63103 whole entry, looked up): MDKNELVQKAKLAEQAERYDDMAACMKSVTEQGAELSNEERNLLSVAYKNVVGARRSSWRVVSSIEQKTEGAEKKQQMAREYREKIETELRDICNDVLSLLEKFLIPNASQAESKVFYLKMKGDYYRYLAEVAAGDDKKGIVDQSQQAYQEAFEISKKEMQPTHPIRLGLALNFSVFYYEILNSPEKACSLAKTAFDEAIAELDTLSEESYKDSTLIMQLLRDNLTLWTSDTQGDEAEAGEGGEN
# KCC2 mod – KCC2 cotransporter modulators, thallium flux, primary screen, cell-based, HEK293 KCC2, FluoZin-2 fluorescence, MLSMR. Solute carrier family 12 member 5 (Homo sapiens), Q9H2X9. KCC2 cells, thallium flux FluoZin-2 fluorescence. B-score of Tl+ flux slope (higher = more flux/activation; lower = inhibition) at 10 µM. actives 2.2% (n = 190,000). AID 1456, 2008;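 active = thallium flux slope and its plate-corrected score both differing from the plate sample mean at a set confidence after two filtering rounds, in either direction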;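 also: slope of fluorescence scaled to starting intensity during 10 to 20 s after thallium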
# ROMK primary – ROMK potassium channel modulators, primary screen, cell-based, thallium flux, MLSMR library. B-score at 10 µM. Tet-inducible ROMK, thallium flux fluorescence; actives lie on both sides. actives 2% (n = 130,000);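 active = signal ratio slope over the read window, or its plate-corrected B-score, at least 3 SD from the plate mean, either direction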;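 also: B-score of the F/F0 ratio slope over 7 to 12 s after thallium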
# Target sequence (P48048 whole entry, looked up): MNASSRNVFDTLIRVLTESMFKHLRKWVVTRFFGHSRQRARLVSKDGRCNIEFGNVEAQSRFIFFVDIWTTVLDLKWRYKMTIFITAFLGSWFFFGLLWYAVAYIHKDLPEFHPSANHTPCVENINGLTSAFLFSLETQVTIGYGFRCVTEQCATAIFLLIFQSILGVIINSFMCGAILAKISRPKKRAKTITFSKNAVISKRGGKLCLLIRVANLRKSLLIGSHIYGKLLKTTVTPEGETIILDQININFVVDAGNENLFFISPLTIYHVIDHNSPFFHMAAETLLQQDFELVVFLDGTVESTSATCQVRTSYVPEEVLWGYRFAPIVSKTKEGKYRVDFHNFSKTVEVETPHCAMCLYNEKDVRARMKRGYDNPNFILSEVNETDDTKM
# RBBP9 inh – human RBBP9 inhibitors, primary screen, biochemical, fluorescence polarization, FP-Rh probe, HTS. Serine hydrolase RBBP9 (Homo sapiens), O75884. recombinant RBBP9. inhibition, % at 7.94 µM. actives 0.2% (n = 220,000). AID 1515, 2009;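 active = inhibition above the campaign mean of all tested compounds plus 3 SD, cut at about 14% in these data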;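 also: plate controls were DMSO wells with RBBP9 for no effect and wells lacking RBBP9 protein for full effect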
#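 Measured by: FP readout at 525/598 nm; material: recombinant human RBBP9; also added: Serine-hydrolase probe FP-Rh, 375 nM pre-mixing; medium: Tris buffer pH 8.0, NaCl, Pluronic; replication: one well per compound; doses: one concentration, 7.94 µM nominal, 0.794% DMSO; timing: preincubation 30 min plus labeling 45 min at 25 °C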
# Active calls of the source: *; x = no result given; [ ] = remark or other dose. Hits are enriched below; roughly 5.8% of the tested compounds scored in any of these assays.
SMILES,WT yeast gro inh,NCF1 inh,14-3-3 Bad inh,KCC2 mod,ROMK primary,RBBP9 inh
O=C(NC1CCCC1)C1CCN(c2cnccn2)CC1,3.5,-1.0,-1.5,-0.208,1.32,-6.7
COc1cc(OC)cc(C(=O)N2CCN(C3CCN(Cc4ccccc4)CC3)CC2)c1,-22.9,3.5,72.7*,-0.721,-1.01,-5.3
Cc1ccc(CNC(=O)CN(C)S(=O)(=O)c2cccs2)cc1,3.9,-0.1,85.7*,0.892,-1.03,-12.5
O=C(COc1cc(F)ccc1[N+](=O)[O-])NCCCc1ccccc1,-5.2,x,47.0,-2.22,-0.312,-0.9
Cc1cccc(OCCn2c(NC(=O)c3ccco3)nc3ccccc32)c1,72.6*,-11.3,-0.6,1.51,x,-0.2
COc1ccc(Nc2cc(C(=O)NCCCN3CCN(C)CC3)c3ccccc3n2)cc1OC,-10.2,72.7*,-14.5,1.5,0.291,-1.3
O=C(CN1CCN(c2ncc(C(F)(F)F)cc2Cl)CC1)N1CCN(c2ncc(C(F)(F)F)cc2Cl)CC1,73.1*,-39.5,6.0,0.814,-1.1,0.4
CCOc1ccccc1N(C(=O)Nc1ccc(Cl)cc1)C1=NCCS1,17.3,-10.2,-8.4,-0.0134,x,6.9
COc1cc(Br)cc(CNc2ccc(F)c([N+](=O)[O-])c2)c1O,35.0,-19.9,-12.8,-1.32,-0.837,-7.4
O=C(NCC(c1cccnc1)N1CCOCC1)c1ccco1 (centres undefined),71.2*,-17.5,5.8,-0.165,0.144,6.0
Cc1nc(/C(N)=N/OC(=O)Cc2ccccc2)no1,-14.8,-8.0,-7.0,0.0738,0.545,-8.4
Cc1cc(N/N=C2/CCCc3ccccc32)nc2ccccc12,68.1,-19.4,-4.0,0.13,1.26,-2.6
O=C(/C=C/c1cccc(O)c1)c1ccc(N2CCOCC2)cc1,x,-18.3,3.7,1.15,x,-14.5
C/C(N)=C(/C#N)C(=O)CSc1nnnn1-c1ccccc1,94.3*,-10.2,3.9,-0.685,x,-10.8
COCC(=O)N/N=C(\C)CC(=O)NCc1ccco1,0.8,-1.0,-14.1,0.0495,-0.215,-5.0
Cn1c(NC(=O)CCc2ccccc2)cc(=O)n(C)c1=O,-3.0,-4.7,2.7,-2.46,x,-5.9
O=C(NCc1ccccn1)C(=O)C1C(=O)Nc2ccccc21 (centres undefined),5.3,38.6*,-0.2,0.187,1.42,5.1
Cc1occc1C(=O)NNC(=O)c1cccc(F)c1,-15.0,6.2,-4.3,-0.826,0.284,1.1
N#Cc1c2n(c3c(=O)[nH]cnc13)CCCC2,-8.4,-2.0,4.6,-0.875,x,0.1
O=C(NCC1COc2ccccc2O1)c1ccccc1 (centres undefined),-2.1,-6.0,6.7,1.27,x,-2.2
O=C(NC(=S)Nc1ccccc1Cl)c1csnn1,10.3,-4.1,5.2,17.3*,x,8.9
Cc1ccsc1/C=C/c1ccc2cccc(O)c2n1,15.5,-10.8,-0.2,1.37,0.376,6.2
COc1cc(-c2nnc(SCc3c(F)cccc3Cl)o2)cc(OC)c1OC,64.1*,13.7,10.2,0.174,x,-2.4
Cc1cc([N+](=O)[O-])nn1CCCC(=O)Nc1cc(Cl)ccc1Cl,-12.2,-1.8,13.4,-0.762,-2.69,3.8
Cc1nn(-c2ccccc2)c2ncc(C(=O)c3cc(Cl)ccc3O)cc12,19.5,1.2,-28.9,0.0589,x,-6.0
SMILES,WT yeast gro inh,NCF1 inh,14-3-3 Bad inh,KCC2 mod,ROMK primary,RBBP9 inh
COc1cc2[nH]c(=O)n(CCC(=O)NCCCN3CCN(c4ccccc4F)CC3)c(=O)c2cc1OC,-1.8,0.3,5.9,0.00374,-0.165,-9.3
CCOC(=O)c1cc(-c2cccc(C(F)(F)F)c2)nc2nc(SC)[nH]c(=O)c12,-5.5,-34.0,11.6,-1.91,0.186,-6.9
CN(C)c1ccc(N=Nc2ccccc2C(=O)OCC(=O)NCC2CCCCC2)cc1,64.2*,-14.8,7.3,-0.313,-0.73,-4.8
Cn1nc(-c2ccccc2)c(C(O)c2ccc(Cl)cc2)c1Cl (centres undefined),5.9,-2.7,-2.0,-1.55,x,-5.5
O=C(CCC(=O)NNC(=O)c1ccccc1[N+](=O)[O-])NCc1ccccc1,-7.1,1.4,-16.5,1.35,0.82,2.0
CCNC(=S)N/N=C(\C)c1cccc([N+](=O)[O-])c1,2.7,-10.8,-19.1,1.22,-0.463,-6.5
Cc1n[nH]c(=S)n(NC(=O)/C=C/C(=O)Nn2c(=S)[nH]nc(C)c2=O)c1=O,-11.7,-1.9,84.8*,0.483,-0.00451,1.7
c1ccc(-c2nnc(CN3CCN(C(c4ccccc4)c4ccccc4)CC3)o2)cc1,24.7,159.4*,-2.0,0.354,1.13,0.2
CCNC(=S)N1CCN(Cc2ccc3c(c2)OCO3)CC1,2.3,-4.9,-10.7,-0.0547,-0.207,-4.7
Oc1c(CN2CCN(c3ccccn3)CC2)cc(Cl)c2cccnc12,10.8,-3.3,7.8,7.01*,x,4.2
Cc1cc(N2CCN(S(=O)(=O)c3ccc(Cl)c(Cl)c3)CC2)c2ccccc2n1,68.9*,2.8,6.7,0.0528,0.994,-14.2
O=C(CSc1nc2ccccc2o1)Nc1nc(-c2ccccc2)cs1,63.5*,-13.5,8.6,-0.914,x,-17.1
C=CCn1c(C)nc2c(c1=O)c1nc3ccccc3nc1n2-c1ccc(C)cc1,8.1,x,x,x,x,x
CN(C)CCNC(=O)COc1ccc(C23CC4CC(CC(C4)C2)C3)cc1,95.8*,-12.7,12.4,0.0564,-0.14,-3.5
O=C1c2cccc3cccc(c23)C(=O)N1CCN1CCN(C(=S)Nc2ccccc2)CC1,15.3,4.5,-29.8,0.716,x,4.0
COc1ccc(C(=O)C2CCCN(Cc3cccn3-c3ccc(Cl)cn3)C2)c(OC)c1 (centres undefined),44.4,0.1,-12.4,-0.155,-1.89,-6.0
CCOc1ccc(CC(=O)NCC2(N3CCCCC3)CCCCC2)cc1,-4.9,-18.2,-8.6,-0.0313,-0.224,-9.5
CC(C)(C)CC(C)(C)NC(=O)CSCC(=O)Nc1ccc2ccccc2c1,68.4*,-15.0,4.5,-0.0917,x,-12.0
C=CCn1c(SCC(=O)Nc2ccc3c(c2)CCC3)nnc1-c1cccs1,70.0*,-1.8,4.8,-1.34,-0.355,-2.4
CC(C)CNC(=O)c1oc2ccccc2c1COc1ccccc1,63.0*,-15.9,1.3,-0.0269,0.0794,-7.4
CCCCn1c(-c2csc3c2CCC(C)C3)n[nH]c1=S (centres undefined),75.8*,-11.9,-7.5,22.4*,x,-7.6
c1ccc(-c2nnc(CN3CCN(c4ccccc4)CC3)o2)cc1,-16.8,0.7,-5.8,0.245,-1.31,-1.1
